Measured values reported in ChEMBL document CHEMBL1136812, “Structure-activity relationships of dimethindene derivatives as new M2-selective muscarinic receptor antagonists” (J Med Chem, 2003).

Experiments:
Assay type in all cases: cell-based
[1] = target: Muscarinic acetylcholine receptor M3 (Homo sapiens, UniProt P20309); experiment: Binding affinity towards cloned human muscarinic acetylcholine receptor M3 stably expressed in CHO-K1 cells using [3H]N-methylscopolamine
[2] = target: T1, Muscarinic acetylcholine receptor M1 (Homo sapiens, UniProt P11229); experiment: Binding affinity towards cloned human muscarinic acetylcholine receptor M1 stably expressed in CHO-K1 cells using [3H]N-methylscopolamine
T1 sequence (P11229 whole entry): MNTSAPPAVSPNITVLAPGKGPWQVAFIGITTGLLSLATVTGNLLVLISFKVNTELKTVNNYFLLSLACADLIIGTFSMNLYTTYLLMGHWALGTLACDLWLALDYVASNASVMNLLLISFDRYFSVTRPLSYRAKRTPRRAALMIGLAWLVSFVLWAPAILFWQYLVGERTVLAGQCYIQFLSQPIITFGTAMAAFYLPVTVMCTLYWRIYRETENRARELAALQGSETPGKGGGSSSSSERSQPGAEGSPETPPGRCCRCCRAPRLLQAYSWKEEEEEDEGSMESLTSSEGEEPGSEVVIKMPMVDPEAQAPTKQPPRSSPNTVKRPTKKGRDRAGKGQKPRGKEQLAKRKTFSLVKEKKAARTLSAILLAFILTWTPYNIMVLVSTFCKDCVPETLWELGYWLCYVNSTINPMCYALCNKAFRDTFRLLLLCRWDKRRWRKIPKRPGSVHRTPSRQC

[3] = target: T2, Muscarinic acetylcholine receptor M5 (Homo sapiens, UniProt P08912); experiment: Binding affinity towards cloned human muscarinic acetylcholine receptor M5 stably expressed in CHO-K1 cells using [3H]N-methylscopolamine
T2 sequence (P08912 whole entry): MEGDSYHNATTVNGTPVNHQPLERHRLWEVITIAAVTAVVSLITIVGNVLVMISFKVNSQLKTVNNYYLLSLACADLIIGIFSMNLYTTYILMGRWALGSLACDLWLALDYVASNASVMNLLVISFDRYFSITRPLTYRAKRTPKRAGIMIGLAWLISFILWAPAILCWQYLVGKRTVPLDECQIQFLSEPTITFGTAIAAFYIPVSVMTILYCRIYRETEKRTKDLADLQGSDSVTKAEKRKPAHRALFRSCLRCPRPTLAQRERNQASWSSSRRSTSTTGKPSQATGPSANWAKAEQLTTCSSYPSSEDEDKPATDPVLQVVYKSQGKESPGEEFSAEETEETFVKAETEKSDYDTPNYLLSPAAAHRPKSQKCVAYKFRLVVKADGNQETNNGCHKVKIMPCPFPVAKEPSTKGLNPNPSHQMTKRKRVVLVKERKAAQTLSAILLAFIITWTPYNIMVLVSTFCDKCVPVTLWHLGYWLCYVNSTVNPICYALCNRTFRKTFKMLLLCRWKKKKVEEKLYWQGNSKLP

Histamine H1 receptor = Histamine H1 receptor (Homo sapiens, UniProt P35367); experiment: Compound was evaluated for binding affinity towards cloned human histamine H1 receptors stably expressed in CHO-K1 cells using [3H]mepyramine
Summary of the method: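 CHO-K1 membranes with stable human H1 receptor, 18 µg/mL final protein. […] Nonspecific binding with 0.1 mM terfenadine. Filtered and counted. Ki by Cheng-Prusoff. pKi mean ± SD, ≥3 experiments in duplicate.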

[4] = target: T3, Muscarinic acetylcholine receptor M2 (Homo sapiens, UniProt P08172); experiment: Binding affinity towards cloned human muscarinic acetylcholine receptor M2 stably expressed in CHO-K1 cells using [3H]N-methylscopolamine
T3 sequence (P08172 whole entry): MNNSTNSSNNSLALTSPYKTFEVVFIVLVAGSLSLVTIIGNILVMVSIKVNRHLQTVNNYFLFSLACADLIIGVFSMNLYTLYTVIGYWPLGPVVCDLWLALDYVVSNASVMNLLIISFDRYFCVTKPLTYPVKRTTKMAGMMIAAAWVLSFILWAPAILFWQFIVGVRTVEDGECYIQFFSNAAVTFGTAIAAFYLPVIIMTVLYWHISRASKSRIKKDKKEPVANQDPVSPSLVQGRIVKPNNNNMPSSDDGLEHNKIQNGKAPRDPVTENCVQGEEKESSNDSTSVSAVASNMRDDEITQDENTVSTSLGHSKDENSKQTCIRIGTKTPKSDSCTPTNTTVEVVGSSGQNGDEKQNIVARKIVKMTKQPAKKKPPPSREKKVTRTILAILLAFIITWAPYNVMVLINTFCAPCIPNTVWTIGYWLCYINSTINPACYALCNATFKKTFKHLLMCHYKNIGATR

[5] = target: T4, Muscarinic acetylcholine receptor M4 (Homo sapiens, UniProt P08173); experiment: Binding affinity towards cloned human muscarinic acetylcholine receptor M4 stably expressed in CHO-K1 cells using [3H]N-methylscopolamine
T4 sequence (P08173 whole entry): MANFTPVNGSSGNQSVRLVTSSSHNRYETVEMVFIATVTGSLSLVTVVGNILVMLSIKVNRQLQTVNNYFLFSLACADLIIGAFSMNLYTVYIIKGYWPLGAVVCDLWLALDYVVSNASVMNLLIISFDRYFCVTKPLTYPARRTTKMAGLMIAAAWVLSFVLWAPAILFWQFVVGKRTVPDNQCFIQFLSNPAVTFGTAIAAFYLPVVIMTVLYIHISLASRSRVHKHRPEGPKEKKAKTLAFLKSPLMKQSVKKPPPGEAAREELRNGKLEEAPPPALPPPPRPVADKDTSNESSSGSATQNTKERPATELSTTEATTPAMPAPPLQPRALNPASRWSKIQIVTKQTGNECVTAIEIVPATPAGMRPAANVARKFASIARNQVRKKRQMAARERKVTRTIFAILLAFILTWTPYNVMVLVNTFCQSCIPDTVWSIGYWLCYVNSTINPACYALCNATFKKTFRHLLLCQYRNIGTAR

Chain of Histamine H1 receptor (P35367 whole entry): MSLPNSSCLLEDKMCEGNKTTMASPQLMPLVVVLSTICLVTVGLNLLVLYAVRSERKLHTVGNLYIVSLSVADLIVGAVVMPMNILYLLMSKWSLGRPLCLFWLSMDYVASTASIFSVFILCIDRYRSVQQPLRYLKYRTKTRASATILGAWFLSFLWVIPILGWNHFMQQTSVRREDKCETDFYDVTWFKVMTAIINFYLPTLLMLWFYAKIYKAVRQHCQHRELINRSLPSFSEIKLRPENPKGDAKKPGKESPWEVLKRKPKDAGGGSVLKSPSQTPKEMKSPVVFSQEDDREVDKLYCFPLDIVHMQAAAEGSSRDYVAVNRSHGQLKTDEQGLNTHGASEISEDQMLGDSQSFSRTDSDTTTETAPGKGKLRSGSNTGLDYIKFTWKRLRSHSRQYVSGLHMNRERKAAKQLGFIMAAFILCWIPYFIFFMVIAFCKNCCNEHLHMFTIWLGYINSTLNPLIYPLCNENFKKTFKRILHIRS
Chain of Muscarinic acetylcholine receptor M3 (P20309 whole entry): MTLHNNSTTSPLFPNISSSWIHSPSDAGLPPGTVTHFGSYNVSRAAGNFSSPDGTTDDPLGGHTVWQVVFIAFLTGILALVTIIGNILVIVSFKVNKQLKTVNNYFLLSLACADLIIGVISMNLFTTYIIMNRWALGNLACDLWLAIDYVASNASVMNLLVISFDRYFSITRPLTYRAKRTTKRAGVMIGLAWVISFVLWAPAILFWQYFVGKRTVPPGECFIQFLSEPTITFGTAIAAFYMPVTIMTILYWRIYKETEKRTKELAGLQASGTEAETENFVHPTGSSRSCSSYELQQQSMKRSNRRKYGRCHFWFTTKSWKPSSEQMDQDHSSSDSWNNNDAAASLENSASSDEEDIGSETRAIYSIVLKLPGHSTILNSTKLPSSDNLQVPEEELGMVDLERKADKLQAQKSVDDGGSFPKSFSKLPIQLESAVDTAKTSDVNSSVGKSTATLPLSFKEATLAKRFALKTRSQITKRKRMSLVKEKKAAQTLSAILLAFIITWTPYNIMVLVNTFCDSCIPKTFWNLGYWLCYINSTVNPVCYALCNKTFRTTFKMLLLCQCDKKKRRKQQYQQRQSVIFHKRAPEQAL

| SMILES | Ki [1] [nM] | Ki [2] [nM] | Ki [3] [nM] | Ki (Histamine H1 receptor) [nM] | Ki [4] [nM] | Ki [5] [nM] |
| --- | --- | --- | --- | --- | --- | --- |
| C[C@@H](C1=C(CCN(C)C)Cc2ccccc21)c1ccccn1 | 138 | 191 | 759 | 69.2 | 30.2 | 295 |
| CC(C1=C(CCN(C)C)Cc2cc(Cl)ccc21)c1ccccn1 (stereo not drawn) | 95.5 | 151 | 724 | 0.813 | 33.1 | 331 |
| CC(C1=C(CCCN(C)C)Cc2ccccc21)c1ccccn1 (stereo not drawn) | 575 | 891 | 3240 | – | 263 | 1700 |
| CN(C)CCC1=C(Cc2ccccn2)c2ccccc2C1 | 1550 | 1580 | 3630 | – | 234 | 2400 |
| CN(C)CCC1=C(C(c2ccccc2)c2ccccn2)c2ccccc2C1 (stereo not drawn) | 67.6 | 43.7 | 66.1 | – | 229 | 129 |
| CC(C1=C(CCN(C)CCF)Cc2ccccc21)c1ccccn1 (stereo not drawn) | 708 | 603 | 2000 | 7.24 | 32.4 | 437 |
| CSc1ccc2c(c1)C(C(C)c1ccccn1)=C(CCN(C)C)C2 (stereo not drawn) | 1050 | 871 | 3240 | – | 912 | 2000 |
| CC(C1=C(CCN(C)C(C)C)Cc2ccccc21)c1ccccn1 (stereo not drawn) | 1820 | 871 | 2190 | – | 145 | 1000 |
| CC(C1=C(CN(C)C)Cc2ccccc21)c1ccccn1 (stereo not drawn) | 31.6 | 34.7 | 87.1 | 28.8 | 12.3 | 97.7 |
| CC(C1=C(CCN(C(C)C)C(C)C)Cc2ccccc21)c1ccccn1 (stereo in doubt; 19) | 2240 | 741 | 2190 | – | 25.1 | 741 |
| CC(C1=C(CCN(C(C)C)C(C)C)Cc2ccccc21)c1ccccn1 (stereo in doubt; (+)-19) | 20900 | 5890 | 5130 | 219 | 575 | 5500 |
| CC(C1=C(CCN(C(C)C)C(C)C)Cc2ccccc21)c1ccccn1 (stereo in doubt; (-)-19) | 4070 | 1550 | 11700 | 2450 | 42.7 | 1780 |
| C[C@H](C1=C(CCN(C)C)Cc2ccccc21)c1ccccn1 [(S)-(+)-DIMETHINDENE] | 3390 | 1860 | 2690 | 0.437 | 1230 | 3890 |
| CC(C1=C(CCN(C)C)Cc2ccccc21)c1ccccn1 (stereo not drawn) [DIMETHINDENE] | – | – | – | 0.692 | – | – |
